Compounds with a hit are over-represented: about 2.3% of the library has one in this group of screens.
TAAR1 ag: agonists of human TAAR1; AID 624467; hit rate 0.99% among 360,000; activation, % at 3 µM; Q96RJ0; CHO RD-HGA16 TAAR1, Fluo-8 calcium fluorescence; vehicle wells 0%, saturating PEA agonist 100%;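 active = activation above the mean activation of all test compounds in the run plus 3 SD, cut at about 38% in these data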
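Test system: RD-HGA16 (CHO) cells co-expressing Gα16 and hTAAR1 | Doses: Single dose, 3 µM | Schedule: 17-24 h seeding, 75 min 37 °C dye, 30 min RT | Evaluation: % activation from peak over basal fluorescence ratio, DMSO-to-PEA scaled | Technique: Kinetic Fluo-8 calcium fluorescence | Benchmarks: Low control DMSO, high control PEA (EC100)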
OXTR ag: activates the human oxytocin receptor; P30559; CHO-OTR cells, Fluo-8 calcium fluorescence; normalized: DMSO 0%, oxytocin 100%; activation, % at 3 µM; hit rate 0.32% among 320,000; AID 2435;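 active = activation above the mean of all tested compounds plus 3 SD, cutoff set per screening run, cut at about 20% in these data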;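 note: peak over basal fluorescence ratio from a 100 s FLIPR kinetic read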
TAAR1 antag: human TAAR1 antagonism | hit rate 1.5% among 360,000 | AID 624466 | inhibition, % at 3 µM | CHO RD-HGA16 TAAR1, Fluo-8 calcium fluorescence, antagonist;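 active = inhibition above a per-plate cutoff, the mean inhibition of test compounds on that plate plus 3 SD, cut at about 49% in these data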
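Test system: hTAAR1-expressing CHO RD-HGA16 cells, Gα16-coupled; Probe or stimulus: EC80 β-phenethylamine stimulus; Compound dosing: single nominal final test compound concentration of 3 µM; Timing: 140 s kinetic read after compound, 140 s after agonist; Signal: Fluo-8 calcium-sensitive fluorescence; Measure: % inhibition of agonist calcium response; Controls: DMSO and EC80 PEA controls.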
OXTR potentiate: potentiators of human oxytocin receptor; CHO-OTR cells, Fluo-8 calcium fluorescence, potentiator mode; 0% = oxytocin EC15, 100% = EC100; activation, % at 3 µM; hit rate 0.061% among 320,000; AID 2445;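 active = activation above that plate's cutoff, the mean activation of tested compounds plus 3 SD, cut at about 6.6% in these data, passing the limit was not always enough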
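Material: human OTR in CHO cells. Compound: 3.0 µM, one dose. Timing: compound 6 min at room temperature before oxytocin, 100 s read. Evaluation: % activation of max/min ratio relative to oxytocin controls. Replication: single well per compound, singlicate. Signal: Fluo-8 calcium dye fluorescence.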
V1aR counter: counter-screen for oxytocin receptor agonists: human V1a receptor agonists. hit rate 0.25% among 320,000. CHO-V1R cells, Fluo-8 calcium fluorescence, agonist mode; 0% DMSO, 100% 3 nM vasopressin. AID 2797. activation, % at 3 µM. P37288;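 active = activation above the mean activation of all tested compounds plus 3 SD, per screening run, cut at about 20% in these data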;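 note: signal is peak over basal fluorescence ratio across a 100 second FLIPR read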
Target sequence (P37288 whole entry, looked up): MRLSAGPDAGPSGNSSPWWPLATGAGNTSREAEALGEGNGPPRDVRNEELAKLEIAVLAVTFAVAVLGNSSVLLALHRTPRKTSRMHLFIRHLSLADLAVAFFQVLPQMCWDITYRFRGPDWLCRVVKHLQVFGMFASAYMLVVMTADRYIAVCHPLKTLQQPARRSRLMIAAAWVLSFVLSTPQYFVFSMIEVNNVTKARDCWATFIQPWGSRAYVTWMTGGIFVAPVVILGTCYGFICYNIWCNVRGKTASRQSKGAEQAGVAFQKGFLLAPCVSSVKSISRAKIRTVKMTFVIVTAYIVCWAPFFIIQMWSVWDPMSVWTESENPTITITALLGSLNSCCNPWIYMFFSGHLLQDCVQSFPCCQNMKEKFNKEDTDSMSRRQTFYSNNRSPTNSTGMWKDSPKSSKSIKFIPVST
Of the large screens only hits and unclear results are named; the others gave an inactive call.

COC(=O)c1ccc2c(=O)n(CC3CCCO3)c(SCC(=O)Nc3ccccc3OC)nc2c1 (centres undefined)	TAAR1 antag 51.5
O=[N+]([O-])c1ccc(Oc2ccc(S(=O)(=O)Nc3ccccc3)cc2)cc1	OXTR ag 31, V1aR counter 22 (no result: TAAR1 ag, TAAR1 antag)
CCOC(=O)C1CCCN(C(=O)C2c3ccccc3Oc3ccccc32)C1 (centres undefined)	OXTR ag 44, V1aR counter 35
CCCc1ccc(OCc2ccc(C(=O)N3CCN(c4ccccn4)CC3)o2)c(OC)c1	TAAR1 antag 51
CCC(C)(C)NC(=O)C(c1cccs1)N(C(=O)c1ccn[nH]1)c1ccccc1 (centres undefined)	none
Cc1nc(N2CCN(C)CC2)c2sc(=S)n(-c3ccccc3)c2n1	none
O=C(C1CCCN(c2ncnc3c2nc2n3CCCCC2)C1)N1CCN(c2ccc(Cl)cc2)CC1 (centres undefined)	TAAR1 ag 38, TAAR1 antag 77
CCOC(=O)C1CCCN(C(=O)c2ccc(-c3ccc([N+](=O)[O-])cc3)o2)C1 (centres undefined)	TAAR1 ag 49
CC1Sc2ccc(S(=O)(=O)N3CCC(C(=O)Nc4cccc(Cl)c4)CC3)cc2NC1=O (centres undefined)	TAAR1 antag 49
O=C1COc2ccc(C(=O)COC(=O)c3ccc(S(=O)(=O)C(F)F)cc3)cc2N1	none
CCOC(=O)C1CCCN(C(=S)Nc2ccc(Nc3ccccc3)cc2)C1 (centres undefined)	TAAR1 ag 44
CCN(CC)S(=O)(=O)c1cccc(C(=O)Nc2nc3cc4c(cc3s2)OCCO4)c1	TAAR1 antag 52
N#CCc1ccc(OCCCN2CCC(C(O)(c3ccccc3)c3ccccc3)CC2)cc1	none (no result: OXTR ag, OXTR potentiate, V1aR counter)
CC(=O)Nc1ccc(CNc2nc(NCc3cccs3)nc3ccsc23)cc1	TAAR1 antag 49 (no result: OXTR ag, OXTR potentiate, V1aR counter)
O=C(CSC1c2ccccc2C(=O)N1c1ccccc1)N1CCOCC1 (centres undefined)	none
COc1ccccc1N1CCN(c2ccc3c(c2)S(=O)(=O)c2cccc(C(=O)NCc4cccc(F)c4)c2C3=O)CC1	TAAR1 antag 53 (no result: OXTR ag, OXTR potentiate, V1aR counter)
COc1ccc(C(=O)NC(=S)NNC(=O)c2ccc(NC(=O)C(C)C)cc2)cc1	none
O=C(Cc1ccc(Cl)c(Cl)c1)Nc1ccccc1N1CCOCC1	none
S=c1sc2c(Cl)ncnc2n1-c1ccccc1	TAAR1 antag 53.7 (no result: OXTR ag, OXTR potentiate, V1aR counter)
CCN=C(NCC)SC1CC(=O)N(c2cccc(OC)c2)C1=O (centres undefined)	TAAR1 antag 54.9
COc1cccc(NS(=O)(=O)c2cc(C)sc2C)c1	none
O=C(c1cc2sccc2n1Cc1ccc(F)cc1)N1CCN(c2nc3ccccc3s2)CC1	none
CCN1C(=O)/C(=C\C=C\c2ccccc2[N+](=O)[O-])SC1=S	none (no result: OXTR ag, OXTR potentiate, V1aR counter)
Cc1ccc(S(=O)(=O)Nc2cc(C(F)(F)F)ccc2N2CCOCC2)cc1C	none
CCOc1ccc(/C=C2/SC(=O)NC2=S)cc1	none
Nc1ncnc2c1ncn2[C@@H]1O[C@H](COP(=O)(O)OP(=O)(O)OP(=O)(O)O)[C@@H](O)[C@H]1O	OXTR ag 69, V1aR counter 78
CC(=O)NC1CC2CCCC(C1)N2S(=O)(=O)c1cccc(F)c1 (centres undefined)	none
CCN(CC)S(=O)(=O)c1ccc(/C=C/C(=O)Nc2ccc(Br)cc2F)cc1	TAAR1 antag 53
O=C(/C=C/Nc1ccc(F)cc1)c1ccc(Oc2ncccn2)cc1	none
Cc1cccc(OCC(=O)Nc2ccc(C(=O)NCC(C)C)cc2)c1	none
COC(=O)c1ccccc1NC(=O)c1cccc(NC(=O)CSCc2ccccc2)c1C	none
O=C1NC(=S)S/C1=C\c1cc(Cl)cc(Cl)c1O	TAAR1 ag 40, TAAR1 antag 65 (no result: OXTR ag, OXTR potentiate, V1aR counter)
CCc1cccc(NC(=O)C2CCN(c3ncnc4sc(C)c(C)c34)CC2)c1	TAAR1 antag 53
Cc1ccccc1NC(=O)COC(=O)c1n[nH]c(=O)c2ccccc12	none (no result: OXTR ag, OXTR potentiate, V1aR counter)
CC(C)NC(=O)c1ccc2nc([C@@H]3O[C@H](CO)[C@H](O)[C@H](O)[C@H]3O)[nH]c2c1	none (no result: OXTR ag, OXTR potentiate, V1aR counter)
O=C(CSc1nccn1-c1ccccc1)c1ccc(Br)cc1	none
COC(=O)[C@@H]1[C@@H](C#N)C2(c3ccccc3-c3ccccc32)N(c2ccc(Cl)cc2)N1C#N	TAAR1 antag 50
CCCCCCCCCCCCCCCC[n+]1cccc(C(=O)N(CC)CC)c1	OXTR ag 37, V1aR counter 24

Assay outcomes from PubChem.
